{"source": "ChEMBL document CHEMBL5696444", "about": "(Nat Commun, 2017)", "key": {"[1]": {"biological_target": "Serine/threonine-protein kinase mTOR (Homo sapiens) (UniProt P42345)", "assay": "Inhibition of FRAP1 (unknown origin) at 100 nM in the presence of ATP by Kinome scan method relative to control"}, "[2]": {"biological_target": "Dual specificity protein kinase CLK2 (Homo sapiens, UniProt P49760)", "sequence (P49760 whole entry, looked up)": "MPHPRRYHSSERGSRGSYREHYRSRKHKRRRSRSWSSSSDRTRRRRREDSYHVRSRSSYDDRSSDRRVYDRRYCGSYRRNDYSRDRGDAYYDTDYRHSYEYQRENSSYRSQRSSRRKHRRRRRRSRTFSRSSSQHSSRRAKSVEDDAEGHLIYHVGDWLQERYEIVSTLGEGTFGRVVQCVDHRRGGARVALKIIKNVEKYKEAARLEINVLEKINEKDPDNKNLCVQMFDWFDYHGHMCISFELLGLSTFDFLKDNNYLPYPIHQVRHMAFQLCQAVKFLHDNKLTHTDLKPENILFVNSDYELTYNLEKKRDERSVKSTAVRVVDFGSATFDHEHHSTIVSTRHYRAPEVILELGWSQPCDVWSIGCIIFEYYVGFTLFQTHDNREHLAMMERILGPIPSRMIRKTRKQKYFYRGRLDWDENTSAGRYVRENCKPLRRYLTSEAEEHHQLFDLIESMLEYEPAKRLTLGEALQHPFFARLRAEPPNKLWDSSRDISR", "assay": "Inhibition of N-terminal FLAG-tagged human CLK2 at 1110 nM in the presence of ATP by Kinome scan method relative to control"}, "[3]": {"biological_target": "Tyrosine-protein kinase receptor UFO (Homo sapiens) (UniProt P30530)", "sequence (P30530 whole entry)": "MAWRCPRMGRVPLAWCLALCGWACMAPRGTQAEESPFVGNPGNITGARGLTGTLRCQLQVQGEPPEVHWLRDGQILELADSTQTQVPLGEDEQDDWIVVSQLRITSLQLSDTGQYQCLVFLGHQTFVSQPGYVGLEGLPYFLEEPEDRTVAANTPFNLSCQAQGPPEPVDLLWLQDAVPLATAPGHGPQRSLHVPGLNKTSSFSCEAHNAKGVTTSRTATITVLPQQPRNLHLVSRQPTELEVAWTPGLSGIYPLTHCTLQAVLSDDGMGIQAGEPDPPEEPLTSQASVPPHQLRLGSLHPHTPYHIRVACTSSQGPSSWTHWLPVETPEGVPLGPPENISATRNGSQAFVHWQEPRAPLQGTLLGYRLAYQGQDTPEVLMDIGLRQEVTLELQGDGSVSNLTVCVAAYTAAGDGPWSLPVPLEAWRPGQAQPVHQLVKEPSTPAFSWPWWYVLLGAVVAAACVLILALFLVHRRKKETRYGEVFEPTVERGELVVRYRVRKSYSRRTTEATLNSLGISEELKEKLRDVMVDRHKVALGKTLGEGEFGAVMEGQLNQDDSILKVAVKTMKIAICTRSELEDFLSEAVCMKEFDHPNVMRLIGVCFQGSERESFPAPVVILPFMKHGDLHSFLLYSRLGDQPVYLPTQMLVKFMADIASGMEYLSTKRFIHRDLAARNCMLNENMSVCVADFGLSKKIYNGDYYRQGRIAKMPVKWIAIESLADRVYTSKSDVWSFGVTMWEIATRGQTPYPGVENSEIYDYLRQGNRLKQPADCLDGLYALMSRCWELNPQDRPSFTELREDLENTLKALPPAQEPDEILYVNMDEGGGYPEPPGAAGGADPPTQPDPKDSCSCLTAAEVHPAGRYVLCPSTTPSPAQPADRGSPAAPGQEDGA", "assay": "Inhibition of AXL (unknown origin) at 100 nM in the presence of ATP by Kinome scan method relative to control"}, "[4]": {"biological_target": "Serine/threonine-protein kinase Chk2 (Homo sapiens) (UniProt O96017)", "sequence (O96017 whole entry)": "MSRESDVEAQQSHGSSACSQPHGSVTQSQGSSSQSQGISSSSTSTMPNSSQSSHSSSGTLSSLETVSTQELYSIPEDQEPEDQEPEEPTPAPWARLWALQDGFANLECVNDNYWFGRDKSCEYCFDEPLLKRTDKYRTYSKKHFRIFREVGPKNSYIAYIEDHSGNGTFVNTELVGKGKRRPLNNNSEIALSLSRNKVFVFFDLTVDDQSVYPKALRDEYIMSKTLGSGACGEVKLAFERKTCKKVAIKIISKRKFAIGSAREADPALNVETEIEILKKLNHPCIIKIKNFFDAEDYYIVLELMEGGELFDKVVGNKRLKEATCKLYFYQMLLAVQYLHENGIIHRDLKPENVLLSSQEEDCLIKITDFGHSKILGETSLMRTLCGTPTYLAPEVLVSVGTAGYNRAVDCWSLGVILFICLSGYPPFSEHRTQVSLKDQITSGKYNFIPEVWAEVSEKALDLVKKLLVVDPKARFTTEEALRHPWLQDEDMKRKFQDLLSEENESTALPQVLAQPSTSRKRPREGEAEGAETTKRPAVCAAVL", "assay": "Inhibition of CHEK2 (unknown origin) at 1000 nM in the presence of ATP by Kinome scan method relative to control"}, "[5]": {"system": "HCT-116", "assay": "Induction of apoptosis in human HCT-116 cells assessed as early apoptosis at 0.5 uM incubated for > 6 hrs by annexin V/PI staining based analysis (Rvb=3.29%)", "format": "functional"}, "[6]": {"biological_target": "Mitogen-activated protein kinase 8 (Homo sapiens) (UniProt P45983)", "assay": "Inhibition of MAPK8 (unknown origin) at 1000 nM in the presence of ATP by Kinome scan method relative to control"}, "[7]": {"biological_target": "Casein kinase I isoform alpha (Homo sapiens) (UniProt P48729)", "assay": "Inhibition of CSNK1A1 (unknown origin) at 100 nM in the presence of ATP by Kinome scan method relative to control"}, "[8]": {"system": "HCT-116", "assay": "Induction of cell cycle arrest in human HCT-116 cells assessed as G0/G1 phase at 10 uM incubated for 6 hrs by flow cytometry analysis (Rvb=35.0%)", "format": "functional"}, "[9]": {"biological_target": "Serine/threonine-protein kinase Chk2 (Homo sapiens) (UniProt O96017)", "assay": "Inhibition of CHEK2 (unknown origin) at 100 nM in the presence of ATP by Kinome scan method relative to control"}, "[10]": {"biological_target": "Angiopoietin-1 receptor (Homo sapiens) (UniProt Q02763)", "assay": "Inhibition of TEK (unknown origin) at 1000 nM in the presence of ATP by Kinome scan method relative to control"}, "[11]": {"system": "HCT-116", "assay": "Induction of cell cycle arrest in human HCT-116 cells assessed as S phase at 1 uM incubated for 6 hrs by flow cytometry analysis (Rvb=39.3%)", "format": "functional"}, "[12]": {"biological_target": "Dual specificity protein kinase CLK1 (Homo sapiens) (UniProt P49759)", "sequence (P49759 whole entry, looked up)": "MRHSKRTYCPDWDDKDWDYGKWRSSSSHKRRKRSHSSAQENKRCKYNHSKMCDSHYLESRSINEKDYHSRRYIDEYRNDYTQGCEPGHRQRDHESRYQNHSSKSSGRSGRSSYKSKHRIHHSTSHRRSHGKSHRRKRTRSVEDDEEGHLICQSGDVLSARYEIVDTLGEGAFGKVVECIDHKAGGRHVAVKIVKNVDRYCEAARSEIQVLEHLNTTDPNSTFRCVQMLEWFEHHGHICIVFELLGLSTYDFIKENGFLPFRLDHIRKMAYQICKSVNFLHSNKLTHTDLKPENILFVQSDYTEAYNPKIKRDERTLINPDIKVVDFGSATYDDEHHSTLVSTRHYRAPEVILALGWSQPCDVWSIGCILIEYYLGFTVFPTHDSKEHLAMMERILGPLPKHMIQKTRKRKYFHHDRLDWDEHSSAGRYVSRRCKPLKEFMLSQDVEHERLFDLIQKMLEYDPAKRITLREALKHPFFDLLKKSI", "assay": "Inhibition of CLK (unknown origin) in human 184-hTERT cells assessed as induction in alternative splicing effect in CDC6-RARA level incubated for 6 hrs by RT-PCR analysis", "format": "cell-based", "settings": "dose 0.2-5 µM", "how_it_was_run": "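Cells exposed to graded T3 concentrations for 6 h (chosen to avoid cytotoxicity), with a DMSO vehicle control. Total RNA was reverse-transcribed with oligo-dT primers. Targeted splice or conjoined-gene products were quantified by real-time qPCR or by targeted next-generation sequencing. Conjoined-gene isoform expression was normalized to a sequenced housekeeping gene.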"}, "[13]": {"biological_target": "Dual specificity protein kinase CLK1 (Homo sapiens) (UniProt P49759)", "assay": "Inhibition of CLK1 (unknown origin) at 123 nM in the presence of ATP by Kinome scan method relative to control", "settings": "time > 6.0 hrs"}, "[14]": {"biological_target": "MAP kinase-activated protein kinase 2 (Homo sapiens) (UniProt P49137)", "assay": "Inhibition of MAPKAPK2 (unknown origin) at 1000 nM in the presence of ATP by Kinome scan method relative to control"}, "[15]": {"system": "HCT-116", "assay": "Induction of apoptosis in human HCT-116 cells assessed as necrosis cells at 10 uM incubated for > 6 hrs by annexin V/PI staining based analysis (Rvb=0.55%)", "format": "functional"}, "[16]": {"biological_target": "Dual specificity tyrosine-phosphorylation-regulated kinase 3 (Homo sapiens) (UniProt O43781)", "assay": "Inhibition of DYRK3 (unknown origin) at 1110 nM in the presence of ATP by Kinome scan method relative to control", "settings": "time > 6.0 hrs"}, "[17]": {"system": "HCT-116", "assay": "Induction of apoptosis in human HCT-116 cells assessed as late apoptosis at 1 uM incubated for > 6 hrs by annexin V/PI staining based analysis (Rvb=6.12%)", "format": "functional"}, "[18]": {"system": "HCT-116", "assay": "Induction of apoptosis in human HCT-116 cells assessed as necrosis cells at 0.1 uM incubated for > 6 hrs by annexin V/PI staining based analysis (Rvb=0.55%)", "format": "functional"}, "[19]": {"system": "HCT-116", "assay": "Induction of cell cycle arrest in human HCT-116 cells assessed as S phase at 5 uM incubated for 6 hrs by flow cytometry analysis (Rvb=39.3%)", "format": "functional"}, "[20]": {"biological_target": "Aurora kinase B (Homo sapiens) (UniProt Q96GD4)", "assay": "Inhibition of AURKB (unknown origin) at 1000 nM in the presence of ATP by Kinome scan method relative to control"}, "[21]": {"biological_target": "Dual specificity tyrosine-phosphorylation-regulated kinase 1B (Homo sapiens, UniProt Q9Y463)", "assay": "Inhibition of DYRK1B (unknown origin) at 1110 nM in the presence of ATP by Kinome scan method relative to control", "settings": "time > 6.0 hrs"}, "[22]": {"biological_target": "SRSF protein kinase 1 (Homo sapiens) (UniProt Q96SB4)", "assay": "Inhibition of SRPK1 (unknown origin) at 1110 nM in the presence of ATP by Kinome scan method relative to control", "settings": "time > 6.0 hrs"}, "[23]": {"system": "HCT-116", "assay": "Induction of apoptosis in human HCT-116 cells assessed as necrosis cells at 5 uM incubated for > 6 hrs by annexin V/PI staining based analysis (Rvb=0.55%)", "format": "functional"}, "[24]": {"biological_target": "Protein kinase C alpha type (Homo sapiens) (UniProt P17252)", "assay": "Inhibition of PRKCA (unknown origin) at 1000 nM in the presence of ATP by Kinome scan method relative to control"}, "[25]": {"biological_target": "Death-associated protein kinase 1 (Homo sapiens) (UniProt P53355)", "sequence (P53355 whole entry, looked up)": "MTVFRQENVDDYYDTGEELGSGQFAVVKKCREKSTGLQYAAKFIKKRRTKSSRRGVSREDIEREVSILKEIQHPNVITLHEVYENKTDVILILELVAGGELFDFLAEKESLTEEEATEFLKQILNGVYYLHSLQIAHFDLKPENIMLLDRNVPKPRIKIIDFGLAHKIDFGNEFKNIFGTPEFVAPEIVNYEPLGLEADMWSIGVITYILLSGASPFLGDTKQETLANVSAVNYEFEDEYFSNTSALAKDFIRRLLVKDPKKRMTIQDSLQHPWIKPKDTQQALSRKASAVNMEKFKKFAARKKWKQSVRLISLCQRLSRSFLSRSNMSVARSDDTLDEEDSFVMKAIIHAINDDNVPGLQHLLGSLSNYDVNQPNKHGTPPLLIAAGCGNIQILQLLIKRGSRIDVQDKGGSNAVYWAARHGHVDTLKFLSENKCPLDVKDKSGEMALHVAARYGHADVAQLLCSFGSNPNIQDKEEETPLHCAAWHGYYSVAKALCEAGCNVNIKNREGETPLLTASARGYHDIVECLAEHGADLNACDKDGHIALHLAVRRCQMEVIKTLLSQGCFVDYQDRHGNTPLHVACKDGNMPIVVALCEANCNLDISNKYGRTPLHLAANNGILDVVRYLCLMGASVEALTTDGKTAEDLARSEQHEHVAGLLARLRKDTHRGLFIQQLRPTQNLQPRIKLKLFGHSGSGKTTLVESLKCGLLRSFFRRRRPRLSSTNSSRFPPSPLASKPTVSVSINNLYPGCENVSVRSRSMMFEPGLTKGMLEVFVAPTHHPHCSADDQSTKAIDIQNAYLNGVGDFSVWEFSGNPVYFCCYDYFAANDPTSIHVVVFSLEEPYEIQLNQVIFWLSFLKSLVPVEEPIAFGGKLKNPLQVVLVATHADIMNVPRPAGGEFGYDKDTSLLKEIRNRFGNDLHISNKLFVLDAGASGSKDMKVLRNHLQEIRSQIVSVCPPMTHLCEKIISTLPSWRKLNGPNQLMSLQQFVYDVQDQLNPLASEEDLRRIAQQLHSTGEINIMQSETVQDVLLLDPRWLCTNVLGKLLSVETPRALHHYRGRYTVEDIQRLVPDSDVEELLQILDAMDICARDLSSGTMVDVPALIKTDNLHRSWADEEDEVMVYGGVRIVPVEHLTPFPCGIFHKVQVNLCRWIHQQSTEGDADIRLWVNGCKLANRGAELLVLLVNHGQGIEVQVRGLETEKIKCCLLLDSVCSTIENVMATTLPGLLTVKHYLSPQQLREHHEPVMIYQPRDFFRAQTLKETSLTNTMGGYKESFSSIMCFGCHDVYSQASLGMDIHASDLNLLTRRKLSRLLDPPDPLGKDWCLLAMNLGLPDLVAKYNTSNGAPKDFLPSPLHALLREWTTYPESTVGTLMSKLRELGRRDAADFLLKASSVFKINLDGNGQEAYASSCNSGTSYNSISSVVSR", "assay": "Inhibition of DAPK1 (unknown origin) at 100 nM in the presence of ATP by Kinome scan method relative to control"}, "[26]": {"species": "Homo sapiens", "assay": "Inhibition of CDK2/cyclin A (unknown origin) at 1000 nM in the presence of ATP by Kinome scan method relative to control"}, "[27]": {"system": "HCT-116", "assay": "Induction of cell cycle arrest in human HCT-116 cells assessed as G0/G1 phase at 0.5 uM incubated for 6 hrs by flow cytometry analysis (Rvb=35.0%)", "format": "functional"}, "[28]": {"biological_target": "Ephrin type-B receptor 1 (Homo sapiens) (UniProt P54762)", "assay": "Inhibition of EPHB1 (unknown origin) at 100 nM in the presence of ATP by Kinome scan method relative to control"}, "[29]": {"biological_target": "PI3-kinase p110-alpha/p85-alpha (Homo sapiens) (UniProt P27986+P42336)", "assay": "Inhibition of PIK3CA/PIK3R1 (unknown origin) at 100 nM in the presence of ATP by Kinome scan method relative to control", "format": "protein-complex assay"}, "[30]": {"biological_target": "Ribosomal protein S6 kinase beta-1 (Homo sapiens) (UniProt P23443)", "sequence (P23443 whole entry, looked up)": "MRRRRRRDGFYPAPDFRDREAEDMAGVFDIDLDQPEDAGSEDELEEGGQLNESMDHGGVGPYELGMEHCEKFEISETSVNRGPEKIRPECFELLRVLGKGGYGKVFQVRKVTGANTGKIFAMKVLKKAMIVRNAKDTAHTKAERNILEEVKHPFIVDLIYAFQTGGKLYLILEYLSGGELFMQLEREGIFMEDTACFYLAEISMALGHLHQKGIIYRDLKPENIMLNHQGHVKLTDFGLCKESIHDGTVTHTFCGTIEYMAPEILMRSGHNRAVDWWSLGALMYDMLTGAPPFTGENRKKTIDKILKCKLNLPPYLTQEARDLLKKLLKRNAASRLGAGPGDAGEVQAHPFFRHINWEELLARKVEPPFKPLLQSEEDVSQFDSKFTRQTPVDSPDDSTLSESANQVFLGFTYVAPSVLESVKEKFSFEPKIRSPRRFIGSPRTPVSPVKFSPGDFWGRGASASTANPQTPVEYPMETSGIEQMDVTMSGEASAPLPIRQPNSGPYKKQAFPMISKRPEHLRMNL", "assay": "Inhibition of RPS6KB1 (unknown origin) at 100 nM in the presence of ATP by Kinome scan method relative to control"}, "[31]": {"biological_target": "CDK7/Cyclin H/MNAT1 (Homo sapiens) (UniProt P51946+P50613+P51948)", "assay": "Inhibition of CDK7/cyclin H/MNAT1 (unknown origin) at 100 nM in the presence of ATP by Kinome scan method relative to control", "format": "protein-complex assay"}}, "data": [{"smiles": "CN1CCN(C(=O)C(C)(C)c2ccc(C(=O)Nc3cn4cc(-c5ccncc5)ccc4n3)cc2)CC1", "note": "[T3-CLK]", "values": [{"measurement": "inhibition", "setting": "[1]", "result": -6, "unit": "%"}, {"measurement": "inhibition", "setting": "[2]", "result": 100, "unit": "%"}, {"measurement": "inhibition", "setting": "[3]", "result": -10, "unit": "%"}, {"measurement": "inhibition", "setting": "[4]", "result": 24, "unit": "%"}, {"measurement": "Activity", "setting": "[5]", "result": 3.04, "unit": "%"}, {"measurement": "inhibition", "setting": "[6]", "result": 3, "unit": "%"}, {"measurement": "inhibition", "setting": "[7]", "result": -4, "unit": "%"}, {"measurement": "Activity", "setting": "[8]", "result": 28.4, "unit": "%"}, {"measurement": "inhibition", "setting": "[9]", "result": 22, "unit": "%"}, {"measurement": "inhibition", "setting": "[10]", "result": 0, "unit": "%"}, {"measurement": "Activity", "setting": "[11]", "result": 47, "unit": "%"}, {"measurement": "inhibition", "setting": "[12]", "result": "Dose-Dependent Effect"}, {"measurement": "inhibition", "setting": "[13]", "result": 91, "unit": "%"}, {"measurement": "inhibition", "setting": "[14]", "result": 2, "unit": "%"}, {"measurement": "Activity", "setting": "[15]", "result": 0.86, "unit": "%"}, {"measurement": "inhibition", "setting": "[16]", "result": 4, "unit": "%"}, {"measurement": "Activity", "setting": "[17]", "result": 7.46, "unit": "%"}, {"measurement": "Activity", "setting": "[18]", "result": 0.75, "unit": "%"}, {"measurement": "Activity", "setting": "[19]", "result": 37.4, "unit": "%"}, {"measurement": "inhibition", "setting": "[20]", "result": 16, "unit": "%"}, {"measurement": "inhibition", "setting": "[21]", "result": 94, "unit": "%"}, {"measurement": "inhibition", "setting": "[22]", "result": -3, "unit": "%"}, {"measurement": "Activity", "setting": "[23]", "result": 0.87, "unit": "%"}, {"measurement": "inhibition", "setting": "[24]", "result": 4, "unit": "%"}, {"measurement": "inhibition", "setting": "[25]", "result": -4, "unit": "%"}, {"measurement": "inhibition", "setting": "[26]", "result": 3, "unit": "%"}, {"measurement": "Activity", "setting": "[27]", "result": 18.4, "unit": "%"}, {"measurement": "inhibition", "setting": "[28]", "result": 5, "unit": "%"}, {"measurement": "inhibition", "setting": "[29]", "result": 4, "unit": "%"}, {"measurement": "inhibition", "setting": "[30]", "result": 2, "unit": "%"}, {"measurement": "inhibition", "setting": "[31]", "result": 1, "unit": "%"}]}]}
